PfHsp90 set2: growth inhibition of PfHsp90-expressing yeast, primary screen, antimalarial PfHsp90 inhibitor project, S. cerevisiae, BacTiter-Glo luminescence, single point, set 2. BacTiter-Glo ATP, 48 h; yeast lacking PDR1 and PDR3 efflux regulators. inhibition, % at 9.4 µM. 310,000 tested, 0.32% active;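 active means every replicate shows inhibition above about 80%, whatever the replicate mean, limit read from the data; inconclusive means mean inhibition reaches the set limit but some replicate falls short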;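 further: 0% = DMSO neutral controls and 100% = 20 µM radicicol positive controls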
SKKanGAS inh: S. pyogenes SKKanGAS growth inhibitors in kanamycin, primary screen, streptokinase expression inhibitor project, SKKanGAS strain, BacTiter-Glo luminescence. 6 h. 300,000 tested, 1.3% active. inhibition, % at 7.5 µM;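 active means mean replicate score, as percent of positive control median, at least 50; inconclusive means mean below 50 but one replicate at or above 50; inactive means mean and every replicate below 50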;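 further: strain carries kanamycin resistance gene driven by streptokinase promoter and grows in 40 µg/ml kanamycin; loss of luminescence reflects streptokinase promoter inhibition or plain growth inhibition; 0% = median of DMSO wells and 100% = positive control at its reference dose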
CSC inhib: cancer stem cell viability inhibitors, primary screen, luminescence. cancer stem cell-like cells viability. inhibition, % at 7.5 µM. 300,000 tested, 1.1% active. AID 2717, 2010; in the data active means inhibition above about 75%; inconclusive means no clear call, values can overlap the other calls; tested in HMLE shEcad cells
FN deposit inh: inhibitors of fibronectin matrix deposition, primary screen, AH1F cells, Alexa488-fibronectin fluorescence, plate reader; AH1F fibroblasts, overnight; inhibition, % at 12.6 µM; 350,000 tested, 0.086% active;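 active means mean inhibition across replicates of 30% or more, regardless of how many single replicates reach that level; inconclusive means mean under 30% yet at least half of replicates reach 30%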;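 further: positive control wells lacked labelled fibronectin entirely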
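Material: AH1F fibroblasts assembling fluorescent fibronectin matrix; amount: 10000 AH1F cells/well; medium: DMEM, 2% serum; reagent: Alexa488-fibronectin, 24 nM final in well; dosing: single compound dose, delivered by pin transfer; incubation: 1 h adhesion, overnight exposure; detection: fluorescence after three HBSS washes, excitation 485 nm, emission 525 nm; measure: fibronectin deposition inhibition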
PglD inh: C. jejuni PglD acetyltransferase inhibitors, primary screen, biochemical, DTNB colorimetric, single point. UDP-N-acetylbacillosamine N-acetyltransferase PglD (Campylobacter jejuni). purified PglD enzyme, DTNB colorimetric CoA detection. inhibition, % at 12.5 µM. 360,000 tested, 0.098% active. AID 602405, 2012; in the data active means inhibition above about 16%, passing the limit was not always enough; inconclusive means no clear call, values can overlap the other calls
Rtt109 HAT inh: inhibitors of C. albicans Rtt109/Vps75 HAT, primary screen, biochemical, ThioGlo CoA-SH fluorescence, plate reader; Histone acetyltransferase RTT109 (Candida albicans (strain SC5314 / ATCC MYA-2876)), …; purified Rtt109/Vps75, 4 h; inhibition, % at 34.9 µM; 330,000 tested, 0.16% active;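 active means inhibition of at least 50% in every replicate; inconclusive means best replicate reaches 50% inhibition but some replicates fall short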
Target sequence (Q5AAJ8 whole entry, looked up): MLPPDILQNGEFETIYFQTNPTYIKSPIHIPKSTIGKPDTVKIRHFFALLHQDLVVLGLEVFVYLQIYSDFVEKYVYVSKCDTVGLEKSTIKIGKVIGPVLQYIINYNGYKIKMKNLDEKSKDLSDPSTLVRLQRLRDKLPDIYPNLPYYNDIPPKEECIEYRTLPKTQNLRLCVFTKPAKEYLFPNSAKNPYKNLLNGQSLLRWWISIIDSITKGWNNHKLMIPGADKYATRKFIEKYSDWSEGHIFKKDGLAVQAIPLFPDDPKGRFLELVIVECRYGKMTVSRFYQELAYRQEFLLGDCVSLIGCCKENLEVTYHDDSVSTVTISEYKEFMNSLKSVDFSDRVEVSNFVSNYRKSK
The depositor's hits bear a star; ? = inconclusive; / = no result shown; ! = repeats disagree. In the library only some 1.7% were active in any assay of this set; here they are far more common.

SMILES | PfHsp90 set2 | SKKanGAS inh | CSC inhib | FN deposit inh | PglD inh | Rtt109 HAT inh
C[C@H](CO)N1C[C@H](C)[C@H](CN(C)C(=O)Nc2ccc3c(c2)OCO3)Oc2cc(C3=CCCC3)ccc2S1(=O)=O | / | / | / | 22 | 0 | /
O=c1[nH]c(Nc2ccc(F)cc2)cc2ccccc12 | / | 2 | 3 | -1 | 32* | -1
O=C1COc2ccc(C(=O)c3ccccc3C(=O)NCc3ccco3)cc2N1 | 11 | 2 | / | / | 1 | 72*
COc1ccc(-c2sc3cc4c(cc3c2C#CC2(O)CCCCC2)OCO4)cc1 | -4 | / | 112* | 7 | -7 | -10
CC(=O)C1=C(O)C(=O)N(Cc2ccco2)C1c1ccccc1F (centres undefined) | 21 | 0 | 1 | -6 | / | 0
COc1ccc(S(=O)(=O)N(C)C[C@H]2OCCCC[C@@H](C)Oc3ccc(NC(=O)CCCN(C)C)cc3C(=O)N([C@@H](C)CO)C[C@H]2C)cc1 | / | / | / | / | -5 | /
CCCc1cc(=O)oc2cc(OCc3ccc(C(=O)O)o3)ccc12 | 9 | 2 | -6 | -1 | 1 | -3
O=C(c1ccc(Br)cc1)c1cc2ccc(O)cc2oc1=O | -22 | 4 | 7 | 3 | -6 | 4
CS(=O)(=O)N1C[C@@H]2C(c3ccccc3)[C@H](C1)N2Cc1ccc(F)cc1 (some centres undefined) | / | / | / | -11 | / | /
COc1ccc(/C=C/C(=O)NC(=S)NNC(=O)c2cnccn2)cc1 | 97* | 80* | 98* | 3 | / | -15
Cc1cc(/C=C2\SC(=O)N(C)C2=O)c(C)n1-c1ccc(O)cc1 | 15 | 88* | -5 | 0 | -3 | -10
O=C(CCN1CCOCC1)NNC(=O)Nc1cccc(C(F)(F)F)c1 | -21 | 3 | -17 | / | -3 | -15
N#Cc1cccc(-c2ccc(C3[C@H]4CNC[C@@H]3N4C(=O)Nc3ccc(Cl)cc3)cc2)c1 (some centres undefined) | / | / | / | 6 | / | /
CCN(CC)c1nc2c(c(=O)[nH]c(=O)n2C)n1CCOc1ccccc1 | 7 | 0 | -15 | -1 | 3 | 58*
CC(C)=C[C@@H]1C[C@H](C)[C@H]2CC[C@H](C)c3c(O[C@@H]4O[C@@H](C)[C@@H](O)[C@@H](O)[C@@H]4O)c(O)c(C)c1c32 | 105* | / | 56 | / | -3 | 1
COc1ccccc1S(=O)(=O)N[C@H]1CC[C@H](CCn2cc(C3CCCC3)nn2)O[C@@H]1CO | / | / | / | -2 | / | /
COc1ccc(Cc2n[nH]c(=S)n2NC(=O)Nc2ccc(Cl)c(Cl)c2)cc1 | -93 | 65* | 40 | -1 | 2 | -4
CCOC(=O)c1cnc(-n2nc(C)cc2C)nc1NNc1nc(-c2ccccc2)cc(-c2ccccc2)n1 | -6 | 105* | 128* | / | -2 | 7
CC(=O)Nc1nc2ccccc2n1CCOc1ccccc1 | 0 | 63* | 2 | / | 0 | 7
C[C@@H]1CN([C@H](C)CO)C(=O)c2cc(NC(=O)Cc3ccccc3)ccc2O[C@H]1CN(C)C(=O)Nc1ccccc1 | / | / | / | / | 0 | /
CO[C@H]1CN(C)C(=O)c2cc(NC(=O)Nc3ccccc3F)ccc2OC[C@@H](C)N(C(C)=O)C[C@@H]1C | / | / | / | -8 | 3 | /
COC(=O)c1cc(=O)n(Cc2ccco2)c(=Nc2ccc(F)cc2)s1 | 12 | 4 | 62 | / | -5 | 16
COc1ccccc1-c1nnc(NC(=O)c2ccc(S(=O)(=O)N(C)CC3CCCO3)cc2)o1 (centres undefined) | -25 | 54* | -6 | 3 | -3 | 3
Cc1cccc(NCC(=O)N/N=C\c2cccc(Oc3ccccc3)c2)c1 | -5 | 58* | 29 | -10 | 0 | -7
CCN1C(=O)/C(=C\c2ccc(-c3ccc([N+](=O)[O-])cc3OC)o2)SC1=Nc1cccc(C(=O)O)c1 | -15 | 56* | / | -1 | / | -1
SMILES | PfHsp90 set2 | SKKanGAS inh | CSC inhib | FN deposit inh | PglD inh | Rtt109 HAT inh
CC(C)[C@H]1CCc2cnnn2COC[C@@H](c2ccccc2)NC1=O | / | / | / | 0 | / | /
Oc1ccc(Br)cc1CNc1cccc2cccnc12 | 7 | 55* | 52 | -2 | -3 | 2
O=C(Nc1nnc(-c2ccc3c(c2)CCCC3)o1)c1ccccc1Cl | -186 | 90* | 35 | -2 | / | 11
O=C([C@H]1[C@H](CO)[C@H]2Cn3c(ccc(-c4ccccc4)c3=O)[C@H]2N1CCC(F)(F)F)N1CCOCC1 | / | / | / | / | 4 | /
O=C(NNS(=O)(=O)c1ccccc1)c1sccc1-n1cccc1 | -3 | 7 | -6 | -1 | 3 | 4
Cc1nnc(SCC2=C(C(=O)O)N3C(=O)C(NC(=O)Cn4nc(C(F)F)c(Cl)c4C)C3SC2)s1 (centres undefined) | 20 | 96* | -9 | 5 | 8 | 8
CC(=O)N1CCN(CC(C)(C)NS(=O)(=O)c2ccccc2)CC1 | -12 | / | -5 | 1 | 3 | -14
COc1ccc(NS(=O)(=O)c2cccc(NC(=O)CCC(=O)c3ccc(Cl)cc3)c2)cc1 | 4 | 51* | 18 | 2 | / | 6
O=C(C[C@@H]1C[C@H]2c3cc(NC(=O)NC4CCCCC4)ccc3O[C@H]2[C@@H](CO)O1)NCc1ccncc1 | / | / | / | -7 | 6 | /
COc1ccc(/C=C/C(=O)NC(=S)NNC(=O)c2cccs2)cc1 | -13 | 94* | 12 | / | / | 2
C/C(N)=C(/C#N)C(=O)COc1ncnc2ccccc12 | 6 | -6 | -16 | / | 1 | -20
COc1ccc(CNC(=O)C2CCCN(S(=O)(=O)c3c(C)n[nH]c3C)C2)cc1 (centres undefined) | / | 1 | -8 | / | -3 | 67*
C[C@@H](NC(=O)C[C@H]1C=C[C@H](NC(=O)C2CCC2)[C@@H](CO)O1)c1ccccc1 | / | / | / | -21 | 4 | /
CN1C(=O)c2cc(NS(=O)(=O)c3ccccc3Cl)ccc2OC[C@H]2O[C@@H](CC(=O)O)CC[C@@H]21 | / | / | / | 3 | 0 | /
Cc1ccc(C(C)NC(=S)NC2CCCCC2)cc1C (centres undefined) | 14 | 3 | -18 | -2 | -3 | 3
CN1Cc2cc(C(=O)c3cc(Cl)cc(CSc4ncccn4)c3O)cnc2NC1=O | / | 50* | 68 | / | / | /
